M5 antag: antagonists of human muscarinic M5 receptor (CHRM5). P08912. CHO-hM5 cells, Fluo-8 calcium fluorescence, ACh EC80. inhibition, % at 3 µM. hit rate 0.59% among 360,000;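 active = inhibition above a per-plate cutoff, the mean of that plate's test compounds plus 3 SD, cut at about 27% in these data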
CHRM4 PAM: positive allosteric modulators of human muscarinic M4 receptor | P08173 | CHO-K1 hM4/Gqi5, Fluo-8 calcium fluorescence, ACh EC20; 0% = ACh EC20, 100% = maximal ACh | activation, % at 3 µM | hit rate 0.4% among 360,000 | AID 624126;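 active = activation above its plate's cutoff, the mean activation of sample wells plus 3 SD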
Target sequence (P08173 whole entry, looked up): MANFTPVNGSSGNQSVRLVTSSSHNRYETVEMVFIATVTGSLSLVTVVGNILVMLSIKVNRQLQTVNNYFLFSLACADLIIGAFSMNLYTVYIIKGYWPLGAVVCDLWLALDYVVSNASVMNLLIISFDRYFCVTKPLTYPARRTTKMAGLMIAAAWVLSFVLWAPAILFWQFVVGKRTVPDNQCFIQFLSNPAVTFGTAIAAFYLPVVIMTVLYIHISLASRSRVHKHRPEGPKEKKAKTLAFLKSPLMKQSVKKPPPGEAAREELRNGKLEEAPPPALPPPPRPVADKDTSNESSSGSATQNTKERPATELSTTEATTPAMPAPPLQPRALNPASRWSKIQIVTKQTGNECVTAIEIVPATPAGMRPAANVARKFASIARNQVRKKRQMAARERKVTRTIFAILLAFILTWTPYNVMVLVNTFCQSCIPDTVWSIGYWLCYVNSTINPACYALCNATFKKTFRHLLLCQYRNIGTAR
CHRM5 agonist: CHRM5 agonism in calcium assay. P08912. CHO-K1 hM5 cells, Fluo-8 calcium fluorescence; 0% DMSO wells, 100% maximal acetylcholine response. activation, % at 3 µM. hit rate 0.19% among 360,000. AID 624037;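 active = activation above the run's mean over test compounds plus 3 SD, cut at about 23% in these data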;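 note: signal is peak over basal fluorescence ratio across the kinetic read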
M4 antag: antagonists of human muscarinic M4 receptor (CHRM4); P08173; CHO-hM4 cells, ACh EC80, Fluo-8 calcium fluorescence; inhibition, % at 3 µM; hit rate 0.73% among 360,000;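 active = inhibition above its plate's cutoff, the mean inhibition of sample wells plus 3 SD, cut at about 27% in these data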
CHRM5 PAM: potentiates acetylcholine response at human M5 receptor; CHO-K1 hM5, Fluo-8 calcium, ACh EC20 PAM; 0% = ACh EC20, 100% = ACh EC100; hit rate 0.3% among 360,000; P08912; activation, % at 3 µM;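 active = activation above the run cutoff, the mean activation of all test compounds plus 3 SD, cut at about 18% in these data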
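system = human M5 receptor in CHO-K1 cells | compound = one concentration, 3 µM final (nominal) | schedule = Post-acetylcholine fluorescence recording 140 s | signal = Fluo-8 calcium dye fluorescence, kinetic read | benchmarks = low control EC20 acetylcholine (0%), high control EC100 acetylcholine (100%) | repeats = singlicate, one well per test compound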
M4 ag: CHRM4 agonism in calcium assay; P08173; CHO-K1 hM4/Gqi5, Fluo-8 calcium fluorescence; vehicle 0%, full acetylcholine response 100%; activation, % at 3 µM; hit rate 0.14% among 360,000;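 active = activation above the run mean over all test wells plus 3 SD, cut at about 32% in these data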;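 note: peak over basal fluorescence ratio per well then scaled between controls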
Large screens that a line does not name were inactive. This is a sample that favours compounds with a hit; in the whole collection about 1.8% have one here.

Cc1ccc(Sc2c([N+](=O)[O-])ncn2C)cc1	none
COC(=O)c1cn(NC(=O)c2cc(OC)cc(OC)c2)c(=O)c2ccccc12	none
CCCc1nc2c3ccccc3ccn2c1Cc1cccc(F)c1	M5 antag 47, M4 antag 57
C=CCNc1nc(Nc2ccc(OC)c(OC)c2)c2sc(-c3ccccc3)cc2n1	none
Cc1cc(=O)[nH]c2cc(Cl)ccc12	none
O=[N+]([O-])c1cccc(SSc2cccc([N+](=O)[O-])c2)c1	CHRM5 agonist 26
Nc1ccn([C@@H]2O[C@H](CNCc3cccc4c3sc3ccccc34)[C@@H](O)[C@H]2O)c(=O)n1	none
Nc1nc(-c2ccc3c(c2)CCCC3)cs1	CHRM5 PAM 19.8
CCC(C)NC(=O)C1CCCN(c2nc(C)cc(OC)n2)C1 (stereo not given)	CHRM4 PAM 24.6, CHRM5 PAM 20.4
COc1ccc(CCNC(=O)CCN2C(=O)[C@@H]3Cc4ccccc4CN3C2=O)cc1	none
O=C(Nc1ccccc1)c1ccc(CN2CCC(Cc3ccccc3)CC2)cc1	M4 antag 32
Cc1ccccc1NC(=O)CSc1nnc(CNC(=O)c2ccco2)n1C	none
Cc1ccc2oc(C(=O)NCc3ccccc3)cc(=O)c2c1	none
CCc1ccc(Nc2n[n+](-c3ccccc3)c(-c3c(Cl)cccc3Cl)s2)cc1	M5 antag 69.6, CHRM5 agonist 48.9, M4 ag 43.2
O=C(c1cccc(Br)c1)N1CCN(c2cnn(-c3ccccc3)c(=O)c2Cl)CC1	CHRM4 PAM 35
CNCCNC[C@H](Cc1cccc2ccccc12)NCCc1ccccc1	none
Cn1c(SCC(N)=O)nnc1C1CCN(S(=O)(=O)c2ccccc2C(F)(F)F)CC1	none
O=C(CN1CCCC1)N1c2ccccc2Sc2ccc(C(F)(F)F)cc21	M5 antag 99, M4 antag 95
CC(C)c1ccc(NC(=O)COC(=O)C2CC3C=CC2C3)cc1 (stereo not given)	none
CCS(=O)(=O)N1CCC(NC(=O)C(Cc2cc(OC)ccc2OC)NC(C)=O)CC1 (stereo not given)	none
O=C(Nc1ccc(S(=O)(=O)Nc2ccccn2)cc1)c1ccc(Cl)cc1Cl	none
CNC(=O)c1cc(Oc2ccc(NC(=O)Nc3ccc(Cl)c(C(F)(F)F)c3)cc2)ccn1	M5 antag 30, M4 antag 32
O=C1C[C@@H](c2ccc(O)cc2)Oc2cc(O)cc(O)c21	none
CCN(CC)CCC/C(=N\O)C(O)(c1ccccc1)c1ccccc1	M5 antag 45, M4 antag 79
CCn1c(=O)c2cc(C(=O)NCCN3CCOCC3)sc2c2ccccc21	M4 antag 76
O=C(OCc1ccccc1)/C(=C/c1ccc(Cl)cc1)NC(=O)c1ccccc1Cl	none
CCn1c(C)nc2cc(C(=O)OC(C(F)(F)C(F)F)C(F)(F)C(F)F)ccc21	M5 antag 38.5
COCCn1c(=NC(=O)C2COc3ccccc3O2)sc2cc(S(N)(=O)=O)ccc21 (stereo not given)	none
CC(=O)c1cccc(Nc2ccc(C#N)cc2)c1	none
CC(C)C(C)N(Cc1cccc(C(=O)O)c1)C(=O)c1ccc2ccccc2n1 (stereo not given)	CHRM5 PAM 22.5
Cc1nc2ccccc2n1CC(=O)NCCN1CCOCC1	M4 antag 32.3
O=C(CSc1ncnc2[nH]ncc12)Nc1nc(-c2ccc(F)c(F)c2)cs1	M4 antag 31.3
Cc1cc(C)c2sc(NNC(=O)C3COc4ccccc4O3)nc2c1 (stereo not given)	CHRM4 PAM 16
O=C(Nc1c[nH]c(=O)[nH]c1=O)c1cccc(F)c1	none
CSc1ccc(CNC(=O)C2(C)CCN2C(C)C)cc1 (stereo not given)	none
CCC(Sc1nc2c(cnn2-c2ccc(Cl)cc2)c(=O)[nH]1)C(=O)OC (stereo not given)	M4 antag 40.5
Cc1ccc(C)c(N2CCN(S(=O)(=O)c3cc4c(cc3C)NC(=O)CO4)CC2)c1	none
Cc1ccc(-n2nnnc2CNC(=O)c2ccc3c(c2)OCO3)cc1C	M4 antag 63
O=C(Nc1c(Cl)ccc2nsnc12)c1ccc([N+](=O)[O-])o1	none
COc1ccc(F)cc1S(=O)(=O)n1nnc2ccccc21	CHRM4 PAM 21.6
CCCC(C(=O)NC1CCCC1)N(CC1CCCO1)C(=O)CNS(=O)(=O)c1ccc(F)cc1 (stereo not given)	none
CCOC(=O)c1cnc2ccccc2c1NCCO	none
CC(C)C[C@H]1CN=C(Nc2ccccc2)N1CCc1cccc(F)c1	M5 antag 38, CHRM5 agonist 74, M4 antag 62, M4 ag 126
CCN(CC)C(=O)CSc1nnc(-c2ccccn2)n1-c1ccccc1OC	M4 antag 31
COc1cccc(-c2cccc(NC(=O)C3CCN(CC4CCOC4)CC3)c2)c1 (stereo not given)	none
Cc1sc2ncn(CC(=O)N3CCOCC3)c(=O)c2c1-c1ccccc1	CHRM5 PAM 25
CC1=NN(C(=O)CSCc2ccccc2)C(O)(c2ccc(Cl)cc2)C1 (stereo not given)	none
C=C(C)COc1ccc(-c2ncnc(C(F)(F)F)c2-c2ccccc2)c(O)c1	M4 antag 27
COc1ccccc1C(=O)Nc1ccc(-c2nnc(SCC(=O)O)n2C)cc1	M4 antag 37.3
CC(=O)NC(c1ccccc1)c1nc(-c2ccc(Cl)cc2)cs1 (stereo not given)	none
O=C1NC(c2ccncc2)C(C(=O)c2cccs2)C(O)(C(F)(F)F)N1 (stereo not given)	M4 antag 30
CC(=O)Nc1ccc2nc(-c3ccc(Br)o3)[nH]c2c1	CHRM4 PAM 22.9
Clc1ccc2ccc3cccnc3c2n1	none
NC(Cc1ccc(F)cc1)c1csc(Nc2nccc(C(F)(F)F)n2)n1 (stereo not given)	none
Cc1cc(NC(=O)CSCC(=O)Nc2ccc(Cl)c(C(F)(F)F)c2)no1	none
Cc1sc2ncnc(NS(=O)(=O)c3ccc(Cl)cc3)c2c1C	none
CCOC(=O)C(CC)n1cnc2c(nnn2-c2ccccc2)c1=O (stereo not given)	none
CC(NS(=O)(=O)c1ccc(F)cc1)C(c1cccs1)N1CCOCC1 (stereo not given)	M4 antag 54
COc1cccc(CN(C)C(=O)COc2cccc3c2OC(C)(C)C3)c1OC	CHRM4 PAM 22
CCOC1=C2[C@@H](CN(S(=O)(=O)c3ccccc3C)[C@H]2c2ccc(Cl)cc2)[C@H]2C(=O)NC(=O)[C@H]2C1	M4 antag 42.6
O=C1C=CC(=Nc2cccc3c2C(=O)c2ccccc2-3)O1	CHRM5 agonist 45, M4 ag 67
Cc1cccc(N2CCN(C(=S)NCCc3ccccc3)CC2)c1C	none
Cc1ccc(S(=O)(=O)c2ccc(C)cc2)cc1	none
Cc1cccc(C(=O)NC(=S)NNC(=O)c2ccc(Cl)cc2)c1	M5 antag 30.5, CHRM5 agonist 89.8, M4 antag 39.6, M4 ag 132.5

Source: PubChem (The Scripps Research Institute Molecular Screening Center)
